Test [1] relates to Influenza A virus. In words: Antiviral activity against amantadine-resistant Influenza A virus A/WSN/33(H1N1) expressing M2 S31N mutant ion channel infected in MDCK cells assessed as protection against virus induced cytopathic effect after 48 hrs by microscopic analysis. The test is classed as functional, organism-based, A/WSN/1933(H1N1). In outline:
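MDCK cells were grown 24 h to a confluent monolayer and rinsed twice. They were infected with 100 TCID50 virus for 2 h at 37 °C in 5% CO2, and the inoculum was removed. Serial two-fold compound dilutions in DMEM with 1.5 µg/mL trypsin were added for 48 h at 34 °C in 5% CO2. CPE percentage was scored microscopically. IC50 came from non-linear regression, as the mean of 2–3 determinations.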

Test [2] concerns Matrix protein 2 (Influenza A virus (A/Udorn/307/1972(H3N2))), P0DOF8 [S31N]. Description: Inhibition of Influenza A virus M2 S31N mutant ion channel expressed in Xenopus oocytes at 100 uM after 2 mins by two-electrode voltage clamp assay. It is filed as cell-based. Summed up:
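A/M2 channel (S31N for line 7, wild type for line 9) was expressed in Xenopus oocytes and recorded by two-electrode voltage clamp. Compound was applied at 100 µM, and the percentage inhibition of channel current was taken after 2 min. Values are mean ± SD.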

The subject of test [3] is Influenza A virus. Description: Antiviral activity against amantadine-resistant Influenza A virus A/WSN/33(H1N1) expressing M2 S31N mutant ion channel infected in MDCK cells assessed as cell viability after 48 hrs by MTT assay. The test is classed as functional, organism-based, A/WSN/1933(H1N1). In outline: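 Infected MDCK cells were given compound for 48 h, and the CPE-based result was confirmed by MTT viability. MTT was added from a 5 mg/mL stock for 4 h at 37 °C, stopped with DMSO, and read as absorbance at 490 nm. The 50% effective concentration was calculated by the Reed–Muench method, as the mean of 2–3 determinations.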
In general terms: Tetrazolium dyes change colour on reduction, which living cells bring about.

Test [4] has as its system Matrix protein 2 (Influenza A virus (A/Udorn/307/1972(H3N2))), P0DOF8 [S31N]. Description: Inhibition of Influenza A virus M2 S31N mutant ion channel expressed in 293Trex cells at 100 uM after 2 mins by patch clamp assay. The test is classed as cell-based.

The structures appear in SMILES notation.

By IC50 is commonly meant the concentration needed to halve the response being measured. In the case of `Cc1ncc(CN[C@@H]2C[C@@H]3C[C@H]([C@H]2C)C3(C)C)[nH]1`, in test [1], the IC50 result was “Not Active”. In general, inhibition refers to the relative decrease from the control value, in per cent. Low values mean a weak effect, high ones a strong effect. `NC12CC3CC(CC(C3)C1)C2` [AMANTADINE]: the IC50 in test [1] (read-out: IC50) was 337 µM. In test [2], this compound had an inhibition of 24.3%. Consider `CCc1nc[nH]c1CN[C@@H]1C[C@@H]2C[C@H]([C@H]1C)C2(C)C`, for which, in test [1], the IC50 entry was “Not Active”. Take `C[C@@H]1[C@H]2C[C@@H](C[C@H]1NCc1cnc(-c3ccccc3)[nH]1)C2(C)C`: the values for the IC50 in test [1] (read-out: IC50) and in test [3] were 9 µM and 11 µM, respectively. For `Cc1nc(C2CC2)[nH]c1CN[C@@H]1C[C@@H]2C[C@H]([C@H]1C)C2(C)C`, in that order: 9.4 µM and 21.4 µM. For `C[C@@H]1[C@H]2C[C@@H](C[C@H]1NCc1cnc(C(C)(C)C)[nH]1)C2(C)C` the same measures were 9.7 µM and 11.6 µM. For the compound `CCCc1nc[nH]c1CN[C@@H]1C[C@@H]2C[C@H]([C@H]1C)C2(C)C`, the IC50 in test [1] (read-out: IC50) was 3.4 µM; in test [3], 7.3 µM. The inhibition in test [2] stood at 3.47%.

Consider `Cc1nc(C(C)C)[nH]c1CN[C@@H]1C[C@@H]2C[C@H]([C@H]1C)C2(C)C`, for which the IC50 result in test [1] is listed as “Not Active”. The same measure, in the same setting: to `C[C@@H]1[C@H]2C[C@@H](C[C@H]1NCc1cnc(C3CCCC3)[nH]1)C2(C)C` belongs “Not Active”. For the compound `C[C@@H]1[C@H]2C[C@@H](C[C@H]1NCc1cnc(C3CCCCC3)[nH]1)C2(C)C`, the IC50 result in test [1] was “Not Active”. Turning to `Cc1nc[nH]c1CN[C@@H]1C[C@@H]2C[C@H]([C@H]1C)C2(C)C`, the IC50 in test [1] (read-out: IC50) came to 95.5 µM. For the same compound, the inhibition in test [4] came out at 27%. For the compound `C[C@@H]1[C@H]2C[C@@H](C[C@H]1NCc1cnc(C3CC3)[nH]1)C2(C)C`, the IC50 in test [1] (read-out: IC50) was 29.4 µM.

In the case of `C[C@@H]1[C@H]2C[C@@H](C[C@H]1NCc1[nH]cnc1C(C)(C)C)C2(C)C`, the IC50 entry in test [1] was “Not Active”.

With `C[C@@H]1[C@H]2C[C@@H](C[C@H]1NCc1cnc(-c3cccs3)[nH]1)C2(C)C`, the IC50 entry in test [1] is reported as “Not Active”.

With `CC(C)Cc1ncc(CN[C@@H]2C[C@@H]3C[C@H]([C@H]2C)C3(C)C)[nH]1`, the IC50 in test [1] (read-out: IC50) is 8.9 µM; in test [3], 18.6 µM.

In the case of `CC(C)c1ncc(CN[C@@H]2C[C@@H]3C[C@H]([C@H]2C)C3(C)C)[nH]1`, the half-maximal inhibitory concentration (IC50) entry in test [1] is “Not Active”. The same measure, in the same setting: to `C[C@@H]1[C@H]2C[C@@H](C[C@H]1NCc1[nH]cnc1-c1ccccc1)C2(C)C` belongs “Not Active”; to `CCCCc1ncc(CN[C@@H]2C[C@@H]3C[C@H]([C@H]2C)C3(C)C)[nH]1`, “Not Active”. On to `CCCc1nc(C2CC2)[nH]c1CN[C@@H]1C[C@@H]2C[C@H]([C@H]1C)C2(C)C`, for which the IC50 in test [1] (read-out: IC50) was 7.3 µM; in test [3], 9.7 µM. Regarding `C[C@@H]1[C@H]2C[C@@H](C[C@H]1NCc1cncn1C)C2(C)C`, the IC50 result in test [1] was “Not Active”. Turning to `CCCc1nc(C(C)C)[nH]c1CN[C@@H]1C[C@@H]2C[C@H]([C@H]1C)C2(C)C`, the IC50 in test [1] (read-out: IC50) was determined as 8.8 µM; in test [3], 11.3 µM. For `CCc1nc(C)c(CN[C@@H]2C[C@@H]3C[C@H]([C@H]2C)C3(C)C)[nH]1`, the IC50 entry in test [1] is given as “Not Active”. The inhibition in test [2] was 1.73%.

`CCc1ncc(CN[C@@H]2C[C@@H]3C[C@H]([C@H]2C)C3(C)C)[nH]1`: the IC50 in test [1] (read-out: IC50) amounted to 9.5 µM.

For the compound `CCCc1nc(-c2ccccc2)[nH]c1CN[C@@H]1C[C@@H]2C[C@H]([C@H]1C)C2(C)C`, the IC50 in test [1] (read-out: IC50) was determined as 12.3 µM; in test [3], 16.1 µM. `C[C@@H]1[C@H]2C[C@@H](C[C@H]1NCc1[nH]cnc1C1CC1)C2(C)C`: the IC50 entry in test [1] was “Not Active”.

The record behind these values is ChEMBL document CHEMBL3763156, “Imidazole-based pinanamine derivatives: Discovery of dual inhibitors of the wild-type and drug-resistant mutant of the influenza A virus” (Eur J Med Chem, 2016).
